Reference: ChEMBL document CHEMBL1649247, “Fluoroquinolone resistance in Mycobacterium tuberculosis and mutations in gyrA and gyrB” (2009)
In brackets after ≈: the same amount, converted by molar mass. Activity calls are given as the source filed them. No cut-off for these calls is given here.

Assays:
[1] = system: Mycobacterium tuberculosis; assay: Antimycobacterial activity against Mycobacterium tuberculosis 08-0787 harboring gyrA Asp94His mutant gene and deletion of codons 678 and 679 in gyrB mutant gene by resazurin microtiter assay; assay type: functional
How it was run: (§1)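 Isolates taken from fresh Löwenstein-Jensen subcultures grown at 37°C for at most 4 weeks. Drug stocks 1 mg/ml in 0.1 N NaOH, filter sterilized, stored at −20°C less than 2 months. MIC read by resazurin microtiter assay following a previously described protocol.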

[2] = system: Mycobacterium tuberculosis; assay: Antimycobacterial activity against Mycobacterium tuberculosis 08-0771 harboring gyrA putative promoter mutant gene assessed as microbial susceptibility by agar proportion method; assay type: functional, organism-based
How it was run: (§2)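 Clinical isolates freshly subcultured on Löwenstein-Jensen medium, held at 37°C no longer than 4 weeks. Fluoroquinolone stocks 1 mg/ml in 0.1 N NaOH, filter sterilized, kept at −20°C under 2 months. Standard proportion method on 7H11 agar; breakpoints 2 mg/liter ofloxacin, 0.5 mg/liter moxifloxacin and gatifloxacin; scored susceptible or resistant.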

[3] = system: Mycobacterium tuberculosis; assay: Antimycobacterial activity against multidrug-resistant Mycobacterium tuberculosis 08-0810 harboring gyrA Asp94Tyr mutant gene assessed as microbial susceptibility by agar proportion method; assay type: functional, organism-based
How it was run: (§3)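 Clinical isolates freshly subcultured on Löwenstein-Jensen medium at 37°C for no more than 4 weeks. Susceptibility by standard proportion method on 7H11 agar at breakpoints of 2 mg/liter ofloxacin and 0.5 mg/liter moxifloxacin and gatifloxacin. Drug stocks 1 mg/ml in 0.1 N NaOH, filter sterilized, held at −20°C under 2 months. Isolates scored susceptible or resistant.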

[4] = system: Mycobacterium tuberculosis; assay: Antimycobacterial activity against multidrug-resistant Mycobacterium tuberculosis 08-0790 harboring gyrA Ala90Val mutant gene assessed as microbial susceptibility by agar proportion method; assay type: functional, organism-based; how it was run: as §3
[5] = system: Mycobacterium tuberculosis; assay: Antimycobacterial activity against Mycobacterium tuberculosis 08-0745 harboring gyrA Asp89Asn mutant gene assessed as microbial susceptibility by agar proportion method; assay type: functional, organism-based; how it was run: as §2
[6] = system: Mycobacterium tuberculosis; assay: Antimycobacterial activity against multidrug-resistant Mycobacterium tuberculosis 02-1234 harboring gyrA Asn533Thr gyrB mutant gene by resazurin microtiter assay; assay type: functional; how it was run: as §1
[7] = system: Mycobacterium tuberculosis; assay: Antimycobacterial activity against Mycobacterium tuberculosis 08-0771 harboring gyrA putative promoter mutant gene by resazurin microtiter assay; assay type: functional; how it was run: as §1
[8] = system: Mycobacterium tuberculosis; assay: Antimycobacterial activity against Mycobacterium tuberculosis 08-0815 harboring gyrA Thr80Ala and Ala90Gly mutant gene assessed as microbial susceptibility by agar proportion method; assay type: functional, organism-based; how it was run: as §2
[9] = system: Mycobacterium tuberculosis; assay: Antimycobacterial activity against multidrug-resistant Mycobacterium tuberculosis 01-2834 by resazurin microtiter assay; assay type: functional; how it was run: as §1
[10] = system: Mycobacterium tuberculosis; assay: Antimycobacterial activity against Mycobacterium tuberculosis 08-0787 harboring gyrA Asp94His mutant gene assessed as microbial susceptibility and deletion of codons 678 and 679 in gyrB mutant gene assessed as microbial susceptibility by agar proportion method; assay type: functional, organism-based; how it was run: as §2
[11] = system: Mycobacterium tuberculosis; assay: Antimycobacterial activity against multidrug-resistant Mycobacterium tuberculosis 02-2399 harboring gyrA Asp94Tyr mutant gene by resazurin microtiter assay; assay type: functional; how it was run: as §1
[12] = system: Mycobacterium tuberculosis; assay: Antimycobacterial activity against multidrug-resistant Mycobacterium tuberculosis 08-0810 harboring gyrA Asp94Tyr mutant gene by resazurin microtiter assay; assay type: functional
How it was run: (§4)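 MIC was read by resazurin microtiter assay against ofloxacin, moxifloxacin and gatifloxacin. Isolates were used as fresh Löwenstein-Jensen subcultures kept at 37°C for no longer than 4 weeks.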

[13] = system: Mycobacterium tuberculosis; assay: Antimycobacterial activity against multidrug-resistant Mycobacterium tuberculosis 08-0779 assessed as microbial susceptibility by agar proportion method; assay type: functional, organism-based; how it was run: as §3
[14] = system: Mycobacterium tuberculosis; assay: Antimycobacterial activity against multidrug-resistant Mycobacterium tuberculosis 08-0821 harboring gyrA Asp94Tyr mutant gene assessed as microbial susceptibility by agar proportion method; assay type: functional, organism-based; how it was run: as §3
[15] = system: Mycobacterium tuberculosis; assay: Antimycobacterial activity against multidrug-resistant Mycobacterium tuberculosis 08-0794 harboring gyrA Thr80Ala mutant gene assessed as microbial susceptibility by agar proportion method; assay type: functional, organism-based; how it was run: as §3
[16] = system: Mycobacterium tuberculosis; assay: Antimycobacterial activity against Mycobacterium tuberculosis 08-0773 harboring gyrA Pro8Ala mutant gene by resazurin microtiter assay; assay type: functional; how it was run: as §1
[17] = system: Mycobacterium tuberculosis; assay: Antimycobacterial activity against multidrug-resistant Mycobacterium tuberculosis 01-0930 harboring gyrA Ala90Val mutant gene by resazurin microtiter assay; assay type: functional; how it was run: as §1
[18] = system: Mycobacterium tuberculosis; assay: Antimycobacterial activity against Mycobacterium tuberculosis 02-1975 harboring gyrA Asp94Gly mutant gene by resazurin microtiter assay; assay type: functional; how it was run: as §1
[19] = system: Mycobacterium tuberculosis; assay: Antimycobacterial activity against multidrug-resistant Mycobacterium tuberculosis 99-1914 harboring gyrA Asp94Gly mutant gene by resazurin microtiter assay; assay type: functional; how it was run: as §4
[20] = system: Mycobacterium tuberculosis; assay: Antimycobacterial activity against multidrug-resistant Mycobacterium tuberculosis 08-0785 harboring gyrA Ala90Val mutant gene assessed as microbial susceptibility by agar proportion method; assay type: functional, organism-based; how it was run: as §3
[21] = system: Mycobacterium tuberculosis; assay: Antimycobacterial activity against Mycobacterium tuberculosis 04-0649 harboring gyrA Asp94Asn mutant gene assessed as microbial susceptibility by agar proportion method; assay type: functional, organism-based; how it was run: as §2
[22] = system: Mycobacterium tuberculosis; assay: Antimycobacterial activity against Mycobacterium tuberculosis 04-0649 harboring gyrA Asp94Asn mutant gene by resazurin microtiter assay; assay type: functional; how it was run: as §1
[23] = system: Mycobacterium tuberculosis; assay: Antimycobacterial activity against multidrug-resistant Mycobacterium tuberculosis 08-0746 assessed as microbial susceptibility by agar proportion method; assay type: functional, organism-based; how it was run: as §3
[24] = system: Mycobacterium tuberculosis; assay: Antimycobacterial activity against multidrug-resistant Mycobacterium tuberculosis 08-0744 harboring gyrA Asp94Tyr mutant gene assessed as microbial susceptibility by agar proportion method; assay type: functional, organism-based; how it was run: as §3
[25] = system: Mycobacterium tuberculosis; assay: Antimycobacterial activity against multidrug-resistant Mycobacterium tuberculosis 02-2399 harboring gyrA Asp94Tyr mutant gene assessed as microbial susceptibility by agar proportion method; assay type: functional, organism-based; how it was run: as §2
[26] = system: Mycobacterium tuberculosis; assay: Antimycobacterial activity against multidrug-resistant Mycobacterium tuberculosis 99-1914 harboring gyrA Asp94Gly mutant gene assessed as microbial susceptibility by agar proportion method; assay type: functional, organism-based; how it was run: as §3
[27] = system: Mycobacterium tuberculosis; assay: Antimycobacterial activity against Mycobacterium tuberculosis 08-0745 harboring gyrA Asp89Asn mutant gene by resazurin microtiter assay; assay type: functional; how it was run: as §1
[28] = system: Mycobacterium tuberculosis; assay: Antimycobacterial activity against multidrug-resistant Mycobacterium tuberculosis 04-0519 harboring gyrA Ala90Val and Asp94Asn mutant gene assessed as microbial susceptibility by agar proportion method; assay type: functional, organism-based; how it was run: as §3
[29] = system: Mycobacterium tuberculosis; assay: Antimycobacterial activity against multidrug-resistant Mycobacterium tuberculosis 08-0779 by resazurin microtiter assay; assay type: functional; how it was run: as §4
[30] = system: Mycobacterium tuberculosis; assay: Antimycobacterial activity against Mycobacterium tuberculosis 08-0773 harboring gyrA Pro8Ala mutant gene assessed as microbial susceptibility by agar proportion method; assay type: functional, organism-based; how it was run: as §2
[31] = system: Mycobacterium tuberculosis; assay: Antimycobacterial activity against multidrug-resistant Mycobacterium tuberculosis 02-2934 harboring gyrA Ala90Val mutant gene assessed as microbial susceptibility by agar proportion method; assay type: functional, organism-based; how it was run: as §2
[32] = system: Mycobacterium tuberculosis; assay: Antimycobacterial activity against multidrug-resistant Mycobacterium tuberculosis 01-1647 harboring gyrA Ala90Val mutant gene assessed as microbial susceptibility by agar proportion method; assay type: functional, organism-based; how it was run: as §2
[33] = system: Mycobacterium tuberculosis; assay: Antimycobacterial activity against multidrug-resistant Mycobacterium tuberculosis 03-0738 harboring gyrA Ala90Val mutant gene by resazurin microtiter assay; assay type: functional; how it was run: as §4
[34] = system: Mycobacterium tuberculosis; assay: Antimycobacterial activity against multidrug-resistant Mycobacterium tuberculosis 02-0319 harboring gyrA Asp94Ala mutant gene by resazurin microtiter assay; assay type: functional; how it was run: as §1
[35] = system: Mycobacterium tuberculosis; assay: Antimycobacterial activity against multidrug-resistant Mycobacterium tuberculosis 08-0746 by resazurin microtiter assay; assay type: functional; how it was run: as §4
[36] = system: Mycobacterium tuberculosis; assay: Antimycobacterial activity against multidrug-resistant Mycobacterium tuberculosis 02-2934 harboring gyrA Ala90Val mutant gene by resazurin microtiter assay; assay type: functional; how it was run: as §1
[37] = system: Mycobacterium tuberculosis; assay: Antimycobacterial activity against multidrug-resistant Mycobacterium tuberculosis 01-0172 harboring gyrA Asp94Ala mutant gene by resazurin microtiter assay; assay type: functional; how it was run: as §1

With COc1c(N2CCNC(C)C2)c(F)cc2c(=O)c(C(=O)O)cn(C3CC3)c12 (centres undefined) [GATIFLOXACIN] the MIC [1] was 1 µg/mL (≈ 2.66 µM), the Activity [2] was “Active” and the Activity [3] was “inactive”. For the same molecule, the Activity [4] was “inactive”, the Activity [5] was “inactive” and the MIC [6] was 0.5 µg/mL (≈ 1.33 µM). For the same molecule, the MIC [7] was 0.125 µg/mL (≈ 0.333 µM), the Activity [8] was “Active” and the MIC [9] was 0.5 µg/mL (≈ 1.33 µM). The Activity [10] was “inactive”, the MIC [11] was 0.25 µg/mL (≈ 0.666 µM) and the MIC [12] was 1 µg/mL (≈ 2.66 µM). For the same molecule, the Activity [13] was “Active”, the Activity [14] was “inactive” and the Activity [15] was “Active”. For the same molecule, the MIC [16] was “<=0.062 mg/L”, the MIC [17] was 0.5 µg/mL (≈ 1.33 µM) and the MIC [18] was 1 µg/mL (≈ 2.66 µM). The MIC [19] was 1 µg/mL (≈ 2.66 µM), the Activity [20] was “inactive” and the Activity [21] was “inactive”. The MIC [22] was 1 µg/mL (≈ 2.66 µM), the Activity [23] was “Active” and the Activity [24] was “inactive”. For the same molecule, the Activity [25] was “inactive”, the Activity [26] was “inactive” and the MIC [27] was 1 µg/mL (≈ 2.66 µM). The Activity [28] was “inactive”, the MIC [29] was no more than 0.062 µg/mL and the Activity [30] was “Active”. For the same molecule, the Activity [31] was “inactive”, the Activity [32] was “inactive” and the MIC [33] was 0.25 µg/mL (≈ 0.666 µM). It also gave an MIC [34] of 0.25 µg/mL (≈ 0.666 µM), an MIC [35] of no more than 0.062 µg/mL and an MIC [36] of 0.25 µg/mL (≈ 0.666 µM). It also gave an MIC [37] of 0.25 µg/mL (≈ 0.666 µM).
In the case of COc1c(N2C[C@@H]3CCCN[C@@H]3C2)c(F)cc2c(=O)c(C(=O)O)cn(C3CC3)c12 [MOXIFLOXACIN], the MIC [1] is reported as 2 µg/mL (≈ 4.98 µM), the Activity [2] is reported as “Active” and the Activity [3] is reported as “inactive”. The Activity [4] was “inactive”, the Activity [5] was “inactive” and the MIC [6] was 0.5 µg/mL (≈ 1.25 µM). For the same molecule, the MIC [7] was “<=0.125 mg/L”, the Activity [8] was “Active” and the MIC [9] was 1 µg/mL (≈ 2.49 µM). The Activity [10] was “inactive”, the MIC [11] was 0.5 µg/mL (≈ 1.25 µM) and the MIC [12] was 2 µg/mL (≈ 4.98 µM). The Activity [13] was “Active”, the Activity [14] was “inactive” and the Activity [15] was “Active”. For the same molecule, the MIC [16] was “<=0.125 mg/L”, the MIC [17] was 0.5 µg/mL (≈ 1.25 µM) and the MIC [18] was 2 µg/mL (≈ 4.98 µM). The MIC [19] was 2 µg/mL (≈ 4.98 µM), the Activity [20] was “inactive” and the Activity [21] was “inactive”. The MIC [22] was 4 µg/mL (≈ 9.96 µM), the Activity [23] was “Active” and the Activity [24] was “inactive”. For the same molecule, the Activity [25] was “inactive”, the Activity [26] was “inactive” and the MIC [27] was 2 µg/mL (≈ 4.98 µM). The Activity [28] was “inactive”, the MIC [29] was no more than 0.125 µg/mL and the Activity [30] was “Active”. For the same molecule, the Activity [31] was “inactive”, the Activity [32] was “inactive” and the MIC [33] was 0.25 µg/mL (≈ 0.623 µM). The MIC [34] was 0.5 µg/mL (≈ 1.25 µM), the MIC [35] was no more than 0.125 µg/mL and the MIC [36] was 0.25 µg/mL (≈ 0.623 µM). The MIC [37] was 0.5 µg/mL (≈ 1.25 µM).
